Laboratory results published in ChEMBL document CHEMBL1817572, “New, potent, selective, and short-acting peptidic V1a receptor agonists” (J Med Chem, 2011).
Bridge positions count the residues as written; N and C are the ends. Square brackets hold non-standard residues; d marks the D form. Peptide text beside a SMILES is read from it. * marks the point of attachment. Ala(4-thiazolyl) = N[C@@H](Cc1cscn1)C(=O)O; Ala(2-furyl) = N[C@@H](Cc1ccco1)C(=O)O; Orn(iPr) = CC(C)NCCC[C@H](N)C(=O)O; Orn(Pr) = CCCNCCC[C@H](N)C(=O)O; 2Thi = N[C@@H](Cc1cccs1)C(=O)O; 3Thi = N[C@@H](Cc1ccsc1)C(=O)O; NHCH(CH2OH)2 = OCC(CO)N*; Orn = NCCC[C@H](N)C(=O)O; Dab = NCC[C@H](N)C(=O)O; Ac4c = NC1(C(=O)O)CCC1; NHiBu = CC(C)CN*

Columns and labels:
[1] = biological target: T1, Vasopressin V1b receptor (Homo sapiens, UniProt P47901); assay: Agonist activity at recombinant human vasopressin V1b receptor expressed in Flp-In-293 cells by luciferase reporter gene assay; assay type: functional, cell-based
T1 sequence (P47901 whole entry): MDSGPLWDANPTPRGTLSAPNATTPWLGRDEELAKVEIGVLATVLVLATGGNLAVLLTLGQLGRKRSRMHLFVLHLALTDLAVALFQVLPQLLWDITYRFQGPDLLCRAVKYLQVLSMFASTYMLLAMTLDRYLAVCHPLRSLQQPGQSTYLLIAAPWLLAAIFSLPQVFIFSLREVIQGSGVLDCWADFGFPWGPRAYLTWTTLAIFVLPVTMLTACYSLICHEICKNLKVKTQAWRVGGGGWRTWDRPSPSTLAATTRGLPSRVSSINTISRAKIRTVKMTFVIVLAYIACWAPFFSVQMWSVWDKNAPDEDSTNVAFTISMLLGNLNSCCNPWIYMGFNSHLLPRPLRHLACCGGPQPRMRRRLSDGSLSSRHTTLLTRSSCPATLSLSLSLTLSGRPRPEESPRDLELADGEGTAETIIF
Outline: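 Reporter gene assays in HEK293 cells transiently cotransfected with V1a (human or rat) or human V2 receptor vector plus NFAT-luciferase (V1a) or CRE-luciferase (V2) reporter; V1b in Flp-In-293 stably expressing receptor, OT in CHO-K1 stably expressing receptor, both transiently transfected with NFAT-luciferase. Two days post-transfection, peptides added for 5 h at 37 °C, lysis with luciferin, luminescence read.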

[2] = biological target: T2, Vasopressin V1a receptor (Homo sapiens, UniProt P37288); assay: Partial agonist activity at recombinant human vasopressin V1a receptor expressed in HEK293 cells by luciferase reporter gene assay; assay type: functional, cell-based
Outline: (§1)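 Same luciferase reporter systems (OT in stable CHO-K1, V1b in stable Flp-In-293, each with transient NFAT-luciferase; V1a in HEK293 with NFAT-luciferase, V2 in HEK293 with CRE-luciferase). Peptides added for 5 h at 37 °C two days post-transfection, luminescence read. Partial agonism means efficacy <70%.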
Target sequence in this assay (P37288 whole entry, looked up): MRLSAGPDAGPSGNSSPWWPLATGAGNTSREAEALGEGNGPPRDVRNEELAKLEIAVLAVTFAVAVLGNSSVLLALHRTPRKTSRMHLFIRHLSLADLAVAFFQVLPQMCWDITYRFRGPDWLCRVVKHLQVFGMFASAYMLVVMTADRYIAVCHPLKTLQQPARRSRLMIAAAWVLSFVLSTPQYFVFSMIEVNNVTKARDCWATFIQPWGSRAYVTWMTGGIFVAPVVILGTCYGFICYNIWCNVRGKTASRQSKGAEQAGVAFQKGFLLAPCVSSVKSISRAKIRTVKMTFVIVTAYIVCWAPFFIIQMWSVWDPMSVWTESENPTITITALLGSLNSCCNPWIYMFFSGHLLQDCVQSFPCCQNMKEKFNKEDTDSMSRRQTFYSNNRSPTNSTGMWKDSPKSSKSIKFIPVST

[3] = biological target: T3, Oxytocin receptor (Homo sapiens, UniProt P30559); assay: Agonist activity at human OT receptor expressed in CHO-K1 cells by luciferase reporter gene assay; assay type: functional, cell-based
T3 sequence (P30559 whole entry): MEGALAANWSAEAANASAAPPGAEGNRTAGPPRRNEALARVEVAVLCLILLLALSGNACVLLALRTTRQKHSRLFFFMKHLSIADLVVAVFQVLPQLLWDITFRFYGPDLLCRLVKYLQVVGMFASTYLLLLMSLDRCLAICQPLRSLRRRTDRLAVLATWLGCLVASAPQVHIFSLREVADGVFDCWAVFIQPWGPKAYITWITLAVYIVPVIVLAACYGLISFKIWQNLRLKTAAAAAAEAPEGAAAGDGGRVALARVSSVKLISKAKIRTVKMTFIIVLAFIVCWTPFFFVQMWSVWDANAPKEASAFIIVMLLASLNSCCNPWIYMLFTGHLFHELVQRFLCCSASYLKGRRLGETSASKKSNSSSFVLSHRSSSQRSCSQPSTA

[4] = biological target: Vasopressin V1a/V2 (Homo sapiens) (UniProt P30518+P37288); assay: Selectivity ratio of EC50 for human vasopressin V2 receptor to EC50 for human vasopressin V1a receptor
Vasopressin V1a/V2 (Homo sapiens), sequence (P30518 whole entry, looked up): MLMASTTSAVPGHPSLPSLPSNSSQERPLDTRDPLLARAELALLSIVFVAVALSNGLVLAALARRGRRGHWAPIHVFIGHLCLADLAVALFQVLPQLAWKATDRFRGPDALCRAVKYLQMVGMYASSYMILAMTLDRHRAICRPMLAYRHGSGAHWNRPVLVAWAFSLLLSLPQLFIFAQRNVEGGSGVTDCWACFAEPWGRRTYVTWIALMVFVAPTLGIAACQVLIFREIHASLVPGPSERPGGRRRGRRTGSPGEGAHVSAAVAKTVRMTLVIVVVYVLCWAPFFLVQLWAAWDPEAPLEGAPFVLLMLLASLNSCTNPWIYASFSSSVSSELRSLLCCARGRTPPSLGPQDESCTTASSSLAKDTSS
Vasopressin V1a/V2 (Homo sapiens), sequence (P37288 whole entry, looked up): as the sequence (P37288 whole entry, looked up) above

[5] = organism: Homo sapiens; assay: Selectivity ratio of EC50 for human oxytocin receptor to EC50 for human vasopressin V1a receptor
[6] = biological target: T2, Vasopressin V1a receptor; assay: Agonist activity at recombinant human vasopressin V1a receptor expressed in HEK293 cells by luciferase reporter gene assay; assay type: functional, cell-based; details: read-out: EC50
Target sequence in this assay (P37288 whole entry): as the sequence (P37288 whole entry, looked up) above

[7] = biological target: T4, Vasopressin V2 receptor (Homo sapiens, UniProt P30518); assay: Agonist activity at recombinant human vasopressin V2 receptor expressed in HEK293 cells by luciferase reporter gene assay; assay type: functional, cell-based
T4 sequence (P30518 whole entry): as the sequence (P30518 whole entry, looked up) above

[8] = biological target: T5, Vasopressin V1b receptor (Homo sapiens) (UniProt P47901); assay: Partial agonist activity at recombinant human vasopressin V1b receptor expressed in Flp-In-293 cells by luciferase reporter gene assay; assay type: functional, cell-based; outline: as §1
T5 sequence (whole entry): T1 sequence (P47901 whole entry)

[9] = organism: Homo sapiens; assay: Selectivity ratio of EC50 for human vasopressin V1b receptor to EC50 for human vasopressin V1a receptor
[10] = biological target: T4, Vasopressin V2 receptor; assay: Partial agonist activity at recombinant human vasopressin V2 receptor expressed in HEK293 cells by luciferase reporter gene assay; assay type: functional, cell-based; outline: as §1
[11] = biological target: T6, Oxytocin receptor (Homo sapiens) (UniProt P30559); assay: Partial agonist activity at human OT receptor expressed in CHO-K1 cells by luciferase reporter gene assay; assay type: functional, cell-based; outline: as §1
T6 sequence (whole entry): T3 sequence (P30559 whole entry)

Compound | EC50 ([1]; read-out: EC50) [nM] | Efficacy [2] [%] | EC50 ([3]; cho-k1, read-out: EC50) [nM] | EC50 ([3]; read-out: pEC50 (converted)) [nM] | Ratio EC50 [4] | Ratio EC50 [5] | EC50 [6] [nM] | EC50 ([7]; hek293, read-out: EC50) [nM] | EC50 ([7]; read-out: pEC50 (converted)) [nM] | Efficacy [8] [%] | Ratio EC50 [9] | Efficacy [10] [%] | EC50 ([7]; read-out: EC50) [nM] | EC50 ([3]; read-out: EC50) [nM] | Efficacy [11] [%] | EC50 ([1]; flp-in-293, read-out: EC50) [nM] | EC50 ([1]; read-out: pEC50 (converted)) [nM]
CC[C@H](C)[C@@H]1NC(=O)[C@H](Cc2ccccc2)NC(=O)[C@@H](N)CSSC[C@@H](C(=O)N2CCC[C@H]2C(=O)N[C@@H](CCCN)C(=O)NCC(N)=O)NC(=O)[C@H](CC(N)=O)NC(=O)[C@H](CC(=O)NC(CO)CO)NC1=O (H-CFID(NHCH(CH2OH)2)NCP[Orn]G-NH2; disulfide 1-6) | 62 | < 70 | > 10000 | > 10000 | > 620 | > 620 | 16 | > 10000 | > 10000 | < 70 | 3.8 |  |  |  |  |  | 
CC[C@H](C)[C@@H]1NC(=O)[C@H](Cc2ccccc2)NC(=O)[C@@H](N)CSSC[C@@H](C(=O)N2CCC[C@H]2C(=O)N[C@@H](CCCN)C(=O)NCC(N)=O)NC(=O)[C@H](CC(N)=O)NC(=O)[C@H](CCC(=O)NCC(C)C)NC1=O (H-CFIE(NHiBu)NCP[Orn]G-NH2; disulfide 1-6) | 150 |  | > 10000 | > 10000 | 140 | > 470 | 21 |  |  |  | 7.1 | < 70 | 3000 |  |  |  | 
CCCNCCC[C@H](NC(=O)[C@@H]1CCCN1C(=O)[C@@H]1CSSC[C@H](N)C(=O)N[C@@H](Cc2ccccc2)C(=O)N[C@@H]([C@@H](C)CC)C(=O)N[C@@H](CC(N)=O)C(=O)N[C@@H](CC(N)=O)C(=O)N1)C(=O)NCC(N)=O (H-CFINNCP[Orn(Pr)]G-NH2; disulfide 1-6) | 31 |  | > 10000 | > 10000 | > 6600 | > 6600 | 1.5 | > 10000 | > 10000 | < 70 | 20 |  |  |  |  |  | 
CC[C@H](C)[C@@H]1NC(=O)[C@H](Cc2ccccc2)NC(=O)[C@@H](N)CSSC[C@@H](C(=O)N2CCC[C@H]2C(=O)N[C@@H](CCCNC(C)C)C(=O)NCC(N)=O)NC(=O)[C@H](CC(N)=O)NC(=O)[C@H](CC(N)=O)NC1=O (H-CFINNCP[Orn(iPr)]G-NH2; disulfide 1-6) | 250 |  |  |  | 2600 | 78 | 1.4 |  |  |  | 170 | < 70 | 3700 | 110 | < 70 |  | 
CC[C@H](C)[C@@H]1NC(=O)[C@H](Cc2ccccc2)NC(=O)[C@@H](N)CSSC[C@@H](C(=O)N2CCC[C@H]2C(=O)N[C@@H](CCN)C(=O)NCC(N)=O)NC(=O)[C@H](CC(N)=O)NC(=O)[C@H](CCC(N)=O)NC1=O (H-CFIQNCP[Dab]G-NH2; disulfide 1-6) | 26 |  |  |  | 140 | 18 |  |  |  |  | 52 |  | 73 | 9.1 | < 70 |  | 
CC[C@H](C)[C@@H]1NC(=O)[C@H](Cc2cnc[nH]2)NC(=O)[C@@H](N)CSSC[C@@H](C(=O)N2CCC[C@H]2C(=O)N[C@@H](CCN)C(=O)NCC(N)=O)NC(=O)[C@H](CC(N)=O)NC(=O)[C@H](CCC(N)=O)NC1=O (H-CHIQNCP[Dab]G-NH2; disulfide 1-6) |  | < 70 | > 10000 | > 10000 | > 19 | > 19 | 510 | > 10000 | > 10000 |  | > 19 |  |  |  |  | > 10000 | > 10000
CC[C@H](C)[C@@H]1NC(=O)[C@H](Cc2cccs2)NC(=O)[C@@H](N)CSSC[C@@H](C(=O)N2CCC[C@H]2C(=O)N[C@@H](CCN)C(=O)NCC(N)=O)NC(=O)[C@H](CC(N)=O)NC(=O)[C@H](CCC(N)=O)NC1=O (H-C[2Thi]IQNCP[Dab]G-NH2; disulfide 1-6) | 150 |  |  |  | 220 | 53 | 0.54 |  |  |  | 270 |  | 120 | 29 | < 70 |  | 
CC[C@H](C)[C@@H]1NC(=O)[C@H](Cc2ccsc2)NC(=O)[C@@H](N)CSSC[C@@H](C(=O)N2CCC[C@H]2C(=O)N[C@@H](CCN)C(=O)NCC(N)=O)NC(=O)[C@H](CC(N)=O)NC(=O)[C@H](CCC(N)=O)NC1=O (H-C[3Thi]IQNCP[Dab]G-NH2; disulfide 1-6) | 50 |  |  |  | 320 | 49 | 0.61 |  |  | < 70 | 81 |  | 200 | 30 | < 70 |  | 
CC[C@H](C)[C@@H]1NC(=O)C2(CCC2)NC(=O)[C@@H](N)CSSC[C@@H](C(=O)N2CCC[C@H]2C(=O)N[C@@H](CCN)C(=O)NCC(N)=O)NC(=O)[C@H](CC(N)=O)NC(=O)[C@H](CCC(N)=O)NC1=O (H-C[Ac4c]IQNCP[Dab]G-NH2; disulfide 1-6) | 64 |  |  | > 10000 | 400 | 190 | 0.94 |  |  |  | 68 |  | 380 | 180 | < 70 |  | 
CC[C@H](C)[C@@H]1NC(=O)[C@H](Cc2ccco2)NC(=O)[C@@H](N)CSSC[C@@H](C(=O)N2CCC[C@H]2C(=O)N[C@@H](CCN)C(=O)NCC(N)=O)NC(=O)[C@H](CC(N)=O)NC(=O)[C@H](CC(N)=O)NC1=O (H-C[Ala(2-furyl)]INNCP[Dab]G-NH2; disulfide 1-6) | 460 |  |  |  | > 710 | 55 | 14 | > 10000 | > 10000 |  | 32 |  |  | 780 | < 70 |  | 
CC[C@H](C)[C@@H]1NC(=O)[C@H](Cc2cscn2)NC(=O)[C@@H](N)CSSC[C@@H](C(=O)N2CCC[C@H]2C(=O)N[C@@H](CCN)C(=O)NCC(N)=O)NC(=O)[C@H](CC(N)=O)NC(=O)[C@H](CCC(N)=O)NC1=O (H-C[Ala(4-thiazolyl)]IQNCP[Dab]G-NH2; disulfide 1-6) | 430 |  |  |  | 130 | 63 | 19 |  |  |  | 22 | < 70 | 2500 | 1200 | < 70 |  | 
